Compounds with a hit are over-represented: about 3.5% of the library has one in this group of screens.
MrgX1 allo act: positive allosteric modulators of MrgX1, primary screen, HEK293 cells, Fluo-4 calcium flux; B-score at 10 µM; 310,000 tested, 0.63% active; FDSS; hits give high values; Mas-related G-protein coupled receptor member X1 (Homo sapiens), Q96LB2;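 active means plate-corrected calcium response at least 3 library SD above typical, normal starting fluorescence, not activating the receptor alone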;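 further: compound read alongside a low EC10 to EC30 dose of BAM8-22 agonist; peak minus trough fluorescence over baseline measured at the second addition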
Target sequence (Q96LB2 whole entry, looked up): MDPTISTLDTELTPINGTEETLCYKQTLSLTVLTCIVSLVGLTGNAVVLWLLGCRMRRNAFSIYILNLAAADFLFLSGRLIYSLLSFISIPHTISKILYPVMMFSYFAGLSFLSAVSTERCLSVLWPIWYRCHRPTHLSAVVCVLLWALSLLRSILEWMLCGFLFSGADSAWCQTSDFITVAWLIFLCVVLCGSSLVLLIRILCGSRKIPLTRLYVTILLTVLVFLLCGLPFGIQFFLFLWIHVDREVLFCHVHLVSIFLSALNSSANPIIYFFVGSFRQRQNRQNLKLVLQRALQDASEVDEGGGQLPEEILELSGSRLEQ
RGS4 pot: RGS4 potentiators or activators, primary screen, cell-based, HEK293 M3R inducible RGS4, calcium flux; 310,000 tested, 0.92% active; carbachol calcium flux Fluo4; hits give low values; B-score at 10 µM;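 active means B-score of the integrated calcium signal more than 4 SD below the library mean, with starting fluorescence not abnormally high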;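 further: negative B-score means reduced calcium response which marks RGS4 activation or potentiation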
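Reagent: ECmax carbachol challenge; Test system: M3R-expressing HEK293 line, RGS4 induced by doxycycline; Schedule: overnight RGS4 induction, 30 min dye load 37 °C, 20 min compound RT; Detection: calcium dye Fluo4 fluorescence; Read-out: Agonist-evoked peak-minus-minimum fluorescence over baseline, integrated ratio, B score.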
MrgX1 ag: agonists of human MrgX1 receptor, primary screen, HEK293 cells, Fluo-4 calcium flux; Fluo-4 calcium fluorescence, agonist mode; hits give high values; B-score at 10 µM; 310,000 tested, 0.44% active;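 active means calcium response B-score plate-corrected fluorescence ratio at least 3 library SD, with starting fluorescence B-score inside 5 SD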
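Test system: HEK293 cells stably expressing human MrgX1 receptor; amount: 15,000 cells per well; doses: compound delivered in addition one of three; times: overnight plating before 1 h dye loading; detection: Fluo-4 NW calcium-flux fluorescence, kinetic read; read-out basis: B-scored fluorescence response ratio; controls: positive and negative controls per plate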
MrgX1 antagonist: antagonists of human MrgX1 receptor, primary screen, HEK293 cells, Fluo-4 calcium flux | 310,000 tested, 1.3% active | AID 588676, 2011 | B-score at 10 µM | BAM8-22 antagonism; hits give low values | Mas-related G-protein coupled receptor member X1 (Homo sapiens), Q96LB2;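 active means calcium-response B-score plate-corrected more than 3 library SD below zero, starting fluorescence within 5 deviations, no agonist response on first addition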;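 further: peak minus trough fluorescence over baseline after final BAM8-22 challenge near maximal dose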
RGS4 block: RGS4 inhibitors, primary screen, cell-based, HEK293 M3R inducible RGS4, calcium flux. Regulator of G-protein signaling 4 (Homo sapiens), P49798. Fluo-4 calcium flux; hits give high values; triggered by carbachol at its EC20. B-score at 10 µM. 310,000 tested, 0.45% active. AID 463165, 2010;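 active means B-score, a plate-corrected calcium signal, over three deviations above library mean, with baseline fluorescence within five deviations of library mean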;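 further: RGS4 expression induced by doxycycline in cells with stable M3 receptor; B-score is computed from the integrated fluorescence ratio over baseline after carbachol; higher B-score means a larger calcium signal and so more RGS4 inhibition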
Target sequence (P49798 whole entry, looked up): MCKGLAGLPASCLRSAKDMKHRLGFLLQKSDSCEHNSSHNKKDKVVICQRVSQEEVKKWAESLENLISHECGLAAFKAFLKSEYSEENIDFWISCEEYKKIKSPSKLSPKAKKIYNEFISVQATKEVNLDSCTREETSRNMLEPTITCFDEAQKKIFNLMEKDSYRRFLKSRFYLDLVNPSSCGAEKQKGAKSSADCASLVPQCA
The depositor's hits bear a star; i = inactive; . = not tested or not shown.

SMILES | MrgX1 allo act | RGS4 pot | MrgX1 ag | MrgX1 antagonist | RGS4 block
CCOC(=O)c1cnc2sc3c(n2c1=O)CCCC3 | i | . | i | -5.2* | .
Cc1cc2nc(-c3ccc(SCc4ccc(C#N)cc4)nc3)[nH]c2cc1C | i | i | i | -6.1* | i
COc1ccc(S(=O)(=O)NCC2CCC(C(=O)NCC(OC)OC)CC2)cc1 (centres undefined) | i | i | i | i | i
CCOC(=O)c1c(CC(C)C)csc1NC(C)=O | i | i | i | i | i
C=CCN1C=CC=C/C1=C1\SC(=S)N(C)C1=O | i | -8.3* | i | i | i
COc1cccc(NC(=O)c2cnc(SCC(=O)NCc3ccc4c(c3)OCO4)n(C)c2=O)c1 | i | i | i | i | i
CCc1nc(SCC(=O)N2CCCCC2)c2c(=O)n(C)c(=O)n(C)c2n1 | i | i | i | i | i
COc1ccc([N+](=O)[O-])c(S(=O)(=O)c2ccc(Cl)cc2)n1 | i | i | i | -6.5* | i
COc1ccc(NC(=O)c2ccccc2NC(=O)CSc2ccc(Cl)cc2)cc1 | i | i | i | i | i
COc1ccc(Nc2nc(-c3cccc(OC)c3O)nc3ccccc23)cc1 | i | -7.6* | i | i | i
COc1cc(/C=C2/C(=N)N3N=C(C)SC3=NC2=O)ccc1OS(=O)(=O)c1ccc(C)cc1 | i | i | i | i | i
CCOC(=O)C(=Cc1c[nH]c2ccc(S(=O)(=O)N(C)C)cc12)C(=O)OCC | 6.7* | i | i | i | i
O=C(CCN1C(=O)S/C(=C\c2ccc(F)cc2)C1=O)Nc1ccc(O)cc1C(=O)O | i | i | i | i | i
Cc1cccc(-n2c(SCc3cc(=O)n4ccsc4n3)nc3ccccc32)c1 | i | -7.4* | i | i | i
O=C(NNC(=O)C1CCCN(c2ncccn2)C1)c1ccncc1 (centres undefined) | i | i | i | i | i
COC(=O)c1ccc(/C=N/n2c(C)nc3ccccc3c2=O)cc1 | i | i | i | i | i
C=CCN1C(=O)C(CC(=O)Nc2ccc(OCCC)cc2)N(CCCN2CCN(Cc3ccccc3)CC2)C1=S (centres undefined) | 9.4* | i | i | i | i
Cc1cc(/C=C2/NC(=O)NC2=O)c(C)n1-c1ccccn1 | i | i | i | i | i
COc1c(-c2ccc(O)cc2)oc2cc(O)cc(O)c2c1=O | i | . | i | i | .
COc1ccc(-c2oc3ccccc3c2C(=O)OCc2ccc(O)cc2)cc1 | i | i | i | i | i
CC1(NC(=O)CC[N+](C)(C)CCO)CS(=O)(=O)CC1S(=O)(=O)[O-] (centres undefined) | i | i | i | -5.3* | i
O=[N+]([O-])c1c(NCCCO)cc(N2CCCCCC2)c2nonc12 | i | i | i | i | i
Cc1ccc(-n2c(SCC(=O)NNC(=S)Nc3ccccc3)nc3ccccc3c2=O)cc1 | 7.4* | i | i | i | i
CC[N+](C)(CC)CCC(c1ccccc1)C1CCCCC1 (centres undefined) | i | -8.7* | i | i | i
CCc1ccc(N2CC(O)(c3cccs3)[N+]3=C2SCCC3)cc1 (centres undefined) | i | -7.5* | i | i | i
SMILES | MrgX1 allo act | RGS4 pot | MrgX1 ag | MrgX1 antagonist | RGS4 block
Cn1ccnc1CN1CCCCC1C(=O)Nc1ccc(Oc2cccnc2)cc1 (centres undefined) | i | i | i | i | i
Cc1cc(-n2cccn2)ccc1CN1CCN(CC(C)C)C(CCO)C1 (centres undefined) | i | -7.3* | i | i | i
Cc1ccc(CNC(=O)C2CCCN2S(=O)(=O)c2ccc(F)cc2)cc1 (centres undefined) | i | i | i | i | i
O=C1Cc2ccccc2N1c1ccccc1 | i | i | i | i | i
CCOC(=O)c1ccc(N2C=C(C(=O)OC)C(c3cccc(O)c3)C(C(=O)OC)=C2)cc1 | i | i | i | i | i
COc1ccccc1C(=O)NNC1=C(C(=O)C(F)(F)F)CCC1 | i | i | 39* | i | i
Cc1cc(Cl)ccc1OCC(=O)NN1C(=O)C2C3C=CC(C3)C2C1=O (centres undefined) | i | i | i | -6.1* | i
COCOc1ccc(-c2oc3c(C/C=C(\C)CCC=C(C)C)ccc(O)c3c(=O)c2OCOC)c(OCOC)c1 | i | i | i | -6.9* | i
CN(C)CCCNC(=O)/C(=C/c1ccc(-c2ccc([N+](=O)[O-])cc2)o1)NC(=O)c1ccccc1 | i | i | i | -5.7* | i
C=C1CCC2[C@](C)(CO)[C@H](O)CC[C@@]2(C)[C@@H]1C/C=C1\C(=O)OC[C@H]1O (some centres undefined) | i | i | i | i | i
O=C(CN1C(=O)c2ccccc2C1=O)Oc1ccc(Cl)cc1 | i | i | i | i | i
COc1ccc(-c2cc(N)n(S(=O)(=O)c3c(F)c(F)c(F)c(F)c3F)n2)cc1OC | i | i | i | -6.9* | i
COc1ccc(/C=C/C(=O)NC(=S)NNC(=O)c2c(-c3ccccc3)noc2C)cc1 | i | i | 29* | i | i
CCCOC(=O)c1ccc(Oc2coc3c(CN(CC)CC)c(O)ccc3c2=O)cc1 | i | -8.6* | i | i | i
O=C(CSc1nnc(-c2cccs2)o1)N1CCc2ccccc21 | i | i | i | i | i
CC(Nc1nc(-c2cccnc2)nc2ccccc12)c1ccc(F)cc1 (centres undefined) | i | -7.1* | i | i | i
CCCN(CC(=O)Nc1ccccc1OC)C(=O)c1cccc(S(=O)(=O)NCc2ccccc2)c1 | i | i | i | -6.1* | i
Cc1cccc2sc(NS(C)(=O)=O)nc12 | i | i | i | i | i
CCOC(=O)c1ccc(NC(=O)N2CCN(c3ccccn3)CC2)cc1 | i | -7.1* | i | i | i
Cc1cc(C(F)(F)F)c(C#N)c(Sc2ccccc2)n1 | 9.6* | i | i | i | i
COc1ccccc1CNC(=O)c1nn(-c2ccc(C)cc2)c(=O)c2c1c1ccccc1n2C | i | i | i | -8* | i
CCC(NC(=S)NCc1ccc(F)cc1)c1ccccc1 (centres undefined) | i | i | i | -5.7* | i
O=C(N/N=C/c1ccc(OC(F)F)cc1)c1cc[n+]([O-])cc1 | i | i | i | -6* | i
